Assay results reported in ChEMBL document CHEMBL3734657, “Discovery of Novel Multifunctional Ligands with μ/δ Opioid Agonist/Neurokinin-1 (NK1) Antagonist Activities for the Treatment of Pain” (J Med Chem, 2015).
Active and inactive are the calls of the source. The rule behind the calls is not given here.

Assays:
Mu-type opioid receptor [1] = biological target: T1, Mu-type opioid receptor (Homo sapiens, UniProt P35372); assay: Binding affinity to mu opioid receptor (unknown origin)
Homo sapiens [2] = organism: Homo sapiens; assay: Selectivity ratio of Ki for mu opioid receptor (unknown origin) to Ki for delta opioid receptor (unknown origin)
[3] = biological target: Substance-P receptor (Cavia porcellus) (UniProt P30547); assay: Agonist activity at neurokinin-1 receptor in Hartley guniea pig isolated ileum/Longitudinal Muscle with Myenteric Plexus assessed as inhibition of electrically-stimulated muscle contraction at 30 nM; type: tissue-based
Substance-P receptor (Cavia porcellus), sequence (P30547 whole entry): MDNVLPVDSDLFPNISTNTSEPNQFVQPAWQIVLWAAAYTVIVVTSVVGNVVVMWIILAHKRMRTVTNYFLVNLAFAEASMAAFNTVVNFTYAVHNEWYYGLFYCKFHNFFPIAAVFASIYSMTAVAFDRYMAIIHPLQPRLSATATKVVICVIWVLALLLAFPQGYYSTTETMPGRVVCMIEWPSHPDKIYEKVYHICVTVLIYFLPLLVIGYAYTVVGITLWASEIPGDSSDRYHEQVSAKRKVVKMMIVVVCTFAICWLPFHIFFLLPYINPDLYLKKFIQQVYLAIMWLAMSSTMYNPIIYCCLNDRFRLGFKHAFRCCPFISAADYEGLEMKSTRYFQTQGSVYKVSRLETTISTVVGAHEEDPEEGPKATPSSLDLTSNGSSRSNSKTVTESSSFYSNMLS

Substance-P receptor = Substance-P receptor (Rattus norvegicus, UniProt P14600); assay: Displacement of [3H]SP from rat neurokinin-1 receptor expressed in CHO cells incubated for 20 mins by liquid scintillation counting; type: cell-based
Substance-P receptor, sequence (P14600 whole entry): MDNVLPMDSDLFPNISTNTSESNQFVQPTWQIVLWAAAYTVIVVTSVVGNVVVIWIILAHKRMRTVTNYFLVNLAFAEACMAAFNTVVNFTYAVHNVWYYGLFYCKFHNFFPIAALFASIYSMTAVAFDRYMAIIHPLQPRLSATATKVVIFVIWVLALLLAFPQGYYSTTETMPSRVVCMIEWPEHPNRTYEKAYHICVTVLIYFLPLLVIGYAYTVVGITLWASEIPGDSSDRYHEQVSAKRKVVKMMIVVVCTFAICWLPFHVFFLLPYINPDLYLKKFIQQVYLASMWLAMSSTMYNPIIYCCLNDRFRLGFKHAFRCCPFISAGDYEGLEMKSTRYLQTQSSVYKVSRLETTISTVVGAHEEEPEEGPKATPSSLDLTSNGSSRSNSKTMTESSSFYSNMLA
Method in brief: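 CHO membranes with human or rat NK1: six compound concentrations in duplicate with 20 μg membrane and 0.5 nM [3H]SP in 50 mM Tris pH 7.4, 5 mM MgCl2 plus peptidase inhibitors; 25 °C, 20 min. Nonspecific binding with 10 μM SP. GF/B filtration (PEI-soaked), scintillation counting.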

[4] = biological target: T2, Delta-type opioid receptor (Homo sapiens, UniProt P41143); assay: Binding affinity to delta opioid receptor (unknown origin)
T2 sequence (P41143 whole entry): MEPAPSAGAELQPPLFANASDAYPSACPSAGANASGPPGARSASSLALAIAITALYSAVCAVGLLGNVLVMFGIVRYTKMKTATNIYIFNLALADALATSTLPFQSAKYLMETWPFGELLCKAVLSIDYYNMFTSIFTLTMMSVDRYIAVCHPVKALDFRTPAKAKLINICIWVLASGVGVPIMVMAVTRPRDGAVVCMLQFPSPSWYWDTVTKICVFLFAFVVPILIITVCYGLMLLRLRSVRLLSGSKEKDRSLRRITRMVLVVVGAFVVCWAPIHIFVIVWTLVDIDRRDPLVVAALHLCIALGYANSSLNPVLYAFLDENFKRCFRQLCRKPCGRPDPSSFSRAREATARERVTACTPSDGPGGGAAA

[5] = Metabolic stability in rat plasma assessed as compound remaining at 50 ug/ml […] by RP-HPLC assay; type: ADME, cell-free; details: read-out: Stability
Mu-type opioid receptor [6] = biological target: Mu-type opioid receptor (Cavia porcellus, UniProt P97266); assay: Agonist activity at mu opioid receptor in Hartley guniea pig isolated ileum assessed as inhibition of electrically-stimulated muscle contraction; type: tissue-based
Mu-type opioid receptor (Cavia porcellus, UniProt P97266), sequence (P97266 whole entry): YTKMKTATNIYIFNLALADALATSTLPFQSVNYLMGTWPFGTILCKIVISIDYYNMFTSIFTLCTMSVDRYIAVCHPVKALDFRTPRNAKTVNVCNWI

Mu-type opioid receptor [7] = biological target: T1, Mu-type opioid receptor; assay: Agonist activity at mu opioid receptor (unknown origin) expressed in HEK293 cells assessed as inhibition of forskolin-induced cAMP accumulation by bioluminescent assay; type: functional, cell-based
[8] = biological target: T2, Delta-type opioid receptor; assay: Agonist activity at delta receptor (unknown origin) expressed in HEK293 cells assessed as inhibition of forskolin-induced cAMP accumulation by bioluminescent assay; type: functional, cell-based
[9] = Selectivity ratio of IC50 for mu opioid receptor in Hartley guniea pig isolated ileum to IC50 for delta opioid receptor in ICR mouse isolated vas deferens; type: tissue-based
[10] = biological target: Substance-P receptor (Cavia porcellus) (UniProt P30547); assay: Agonist activity at neurokinin-1 receptor in Hartley guniea pig isolated ileum/Longitudinal Muscle with Myenteric Plexus assessed as inhibition of electrically-stimulated muscle contraction at 100 nM; type: tissue-based
[11] = biological target: Substance-P receptor (Cavia porcellus) (UniProt P30547); assay: Antagonist activity at neurokinin-1 receptor in Hartley guniea pig isolated ileum/Longitudinal Muscle with Myenteric Plexus assessed as inhibition of electrically-stimulated muscle contraction; type: tissue-based
Homo sapiens [12] = organism: Homo sapiens; assay: Selectivity ratio of IC50 for mu opioid receptor (unknown origin) to IC50 for delta opioid receptor (unknown origin)
[13] = biological target: Substance-P receptor (Homo sapiens) (UniProt P25103); assay: Antagonist activity at neurokinin-1 receptor (unknown origin) expressed in CHO cells assessed as inhibition of substance-P induced calcium flux by bioluminescent assay; type: functional, cell-based
Substance-P receptor (Homo sapiens), sequence (P25103 whole entry): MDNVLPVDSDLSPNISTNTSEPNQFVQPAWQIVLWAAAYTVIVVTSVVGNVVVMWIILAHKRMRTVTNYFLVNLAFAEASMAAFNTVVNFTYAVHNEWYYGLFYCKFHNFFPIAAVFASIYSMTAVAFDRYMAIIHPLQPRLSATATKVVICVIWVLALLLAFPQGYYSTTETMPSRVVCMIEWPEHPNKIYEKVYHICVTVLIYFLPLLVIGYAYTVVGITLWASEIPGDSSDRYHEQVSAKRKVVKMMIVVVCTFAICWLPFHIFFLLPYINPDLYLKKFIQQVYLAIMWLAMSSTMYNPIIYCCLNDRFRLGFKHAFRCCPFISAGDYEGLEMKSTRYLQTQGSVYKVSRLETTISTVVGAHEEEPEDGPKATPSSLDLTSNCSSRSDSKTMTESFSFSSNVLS

[14] = biological target: Substance-P receptor (Cavia porcellus) (UniProt P30547); assay: Agonist activity at neurokinin-1 receptor in Hartley guniea pig isolated ileum/Longitudinal Muscle with Myenteric Plexus assessed as inhibition of electrically-stimulated muscle contraction at 300 nM; type: tissue-based
[15] = biological target: Substance-P receptor (Cavia porcellus) (UniProt P30547); assay: Agonist activity at neurokinin-1 receptor in Hartley guniea pig isolated ileum assessed as inhibition of electrically-stimulated muscle contraction at 1 uM; type: tissue-based; design: scale not given: the % may be the effect or the level left
Rattus norvegicus = organism: Rattus norvegicus; assay: Neurotoxicity in Sprague-Dawley rat assessed as motor impairment at 10 ug/5 ul, it by rotarod test; type: toxicity, organism-based; details: in vivo, icv_or_intrathecal
Method in brief: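 Intrathecal catheterized Sprague–Dawley rats given 10 μg in 5 μL; motor function assessed by rotarod.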

[16] = biological target: Delta-type opioid receptor (Mus musculus, UniProt P32300); assay: Agonist activity at delta opioid receptor in ICR mouse isolated vas deferens assessed as inhibition of electrically-stimulated muscle contraction; type: tissue-based
Delta-type opioid receptor (Mus musculus, UniProt P32300), sequence (P32300 whole entry): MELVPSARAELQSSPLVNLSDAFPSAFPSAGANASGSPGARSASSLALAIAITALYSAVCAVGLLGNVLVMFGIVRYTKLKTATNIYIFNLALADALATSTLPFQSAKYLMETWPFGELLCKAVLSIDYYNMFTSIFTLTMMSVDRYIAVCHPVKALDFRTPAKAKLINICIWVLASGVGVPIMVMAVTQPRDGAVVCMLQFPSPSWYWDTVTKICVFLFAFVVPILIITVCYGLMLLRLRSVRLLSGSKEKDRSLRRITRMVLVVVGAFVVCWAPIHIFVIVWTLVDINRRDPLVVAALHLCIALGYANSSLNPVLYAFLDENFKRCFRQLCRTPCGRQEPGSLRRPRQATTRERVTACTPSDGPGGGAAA

[17] = Half-life in rat plasma at 50 ug/ml by RP-HPLC assay; type: ADME, cell-free
Method in brief: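 50 mg/mL DMSO stock diluted 1000-fold into rat plasma (final 50 μg/mL), 37 °C. Aliquots at 0.5–8 h quenched with acetonitrile, centrifuged; parent remaining by RP-HPLC C18. Two independent runs, each in duplicate; half-life from mean of the two.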

T1 sequence (P35372 whole entry): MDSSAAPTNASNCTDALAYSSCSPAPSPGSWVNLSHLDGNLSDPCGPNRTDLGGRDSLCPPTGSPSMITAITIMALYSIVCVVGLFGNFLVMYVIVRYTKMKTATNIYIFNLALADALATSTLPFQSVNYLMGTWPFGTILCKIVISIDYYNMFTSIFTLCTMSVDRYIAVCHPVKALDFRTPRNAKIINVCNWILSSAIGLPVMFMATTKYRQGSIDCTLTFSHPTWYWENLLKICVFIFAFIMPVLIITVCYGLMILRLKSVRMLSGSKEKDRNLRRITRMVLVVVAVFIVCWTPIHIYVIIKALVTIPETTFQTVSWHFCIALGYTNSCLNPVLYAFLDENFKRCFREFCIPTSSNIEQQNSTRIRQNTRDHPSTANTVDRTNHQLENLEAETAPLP

`Cc1cc(O)cc(C)c1C[C@H](N)C(=O)N[C@H](C)C(=O)NCC(=O)N[C@@H](Cc1ccc(I)cc1)C(=O)N1CCC[C@H]1C(=O)N[C@@H](CC(C)C)C(=O)N[C@@H](Cc1c[nH]c2ccccc12)C(=O)NCc1cc(C(F)(F)F)cc(C(F)(F)F)c1` gave an IC50 (Mu-type opioid receptor [1]) of 0.0132 µM.

With `CC(C)C[C@H](NC(=O)[C@@H]1CCCN1C(=O)[C@H](Cc1ccccc1)NC(=O)CNC(=O)[C@@H](C)NC(=O)[C@@H](N)Cc1ccc(O)cc1)C(=O)N[C@@H](Cc1c[nH]c2ccccc12)C(=O)NCc1cc(C(F)(F)F)cc(C(F)(F)F)c1` the IC50 (Mu-type opioid receptor [1]) was 0.02 µM and the Ki (Mu-type opioid receptor [1]) was 0.0095 µM.

In the case of `Cc1cc(O)cc(C)c1C[C@H](N)C(=O)N[C@H](C)C(=O)NCC(=O)N[C@@H](Cc1ccc(Cl)cc1)C(=O)N1CCC[C@H]1C(=O)N[C@@H](CC(C)C)C(=O)N[C@@H](Cc1c[nH]c2ccccc12)C(=O)NCc1cc(C(F)(F)F)cc(C(F)(F)F)c1`, the IC50 (Mu-type opioid receptor [1]) is reported as 0.00468 µM.

In the case of `Cc1cc(O)cc(C)c1C[C@H](N)C(=O)N[C@@H](C)C(=O)NCC(=O)N[C@@H](Cc1ccc(F)cc1)C(=O)N1CCC[C@H]1C(=O)N[C@@H](CC(C)C)C(=O)N[C@@H](Cc1c[nH]c2ccccc12)C(=O)NCc1cc(C(F)(F)F)cc(C(F)(F)F)c1`, the Ratio Ki (Homo sapiens [2]) is reported as 1 and the Activity [3] is reported as “inactive”.

`CC(C)C[C@H](NC(=O)[C@@H]1CCCN1C(=O)[C@H](Cc1ccc(F)cc1)NC(=O)CNC(=O)[C@@H](C)NC(=O)[C@@H](N)Cc1ccc(O)cc1)C(=O)N[C@@H](Cc1c[nH]c2ccccc12)C(=O)NCc1cc(C(F)(F)F)cc(C(F)(F)F)c1` showed a Ki (Substance-P receptor) of 0.034 µM, an IC50 (Mu-type opioid receptor [1]) of 0.00832 µM and an IC50 [4] of 0.0155 µM. It also gave a Ki [4] of 0.007 µM and a remaining at 50 ug/ml [5] of 100%.

Work on `Cc1cc(O)cc(C)c1C[C@H](N)C(=O)N[C@H](C)C(=O)NCC(=O)N[C@@H](Cc1ccccc1)C(=O)N1CCC[C@H]1C(=O)N[C@@H](CC(C)C)C(=O)N[C@@H](Cc1c[nH]c2ccccc12)C(=O)NCc1cc(C(F)(F)F)cc(C(F)(F)F)c1` yielded a Ki (Substance-P receptor; cho) of 0.027 µM, an IC50 (Mu-type opioid receptor [1]) of 0.00234 µM and a Ki (Mu-type opioid receptor [1]) of 0.003 µM. It also gave an IC50 (Mu-type opioid receptor [6]) of 0.081 µM, an IC50 (Mu-type opioid receptor [7]; hek293) of 0.046 µM and an IC50 ([8]; hek293) of 0.0072 µM.

For `Cc1cc(O)cc(C)c1C[C@H](N)C(=O)N[C@@H](C)C(=O)NCC(=O)N[C@@H](Cc1ccccc1)C(=O)N1CCC[C@H]1C(=O)N[C@@H](CC(C)C)C(=O)N[C@@H](Cc1c[nH]c2ccccc12)C(=O)NCc1cc(C(F)(F)F)cc(C(F)(F)F)c1`, the Ratio Ki (Homo sapiens [2]) was 3, the Ratio IC50 [9] was 26 and the Activity [10] was “inactive”. The Ke [11] was 25 nM, the Ratio IC50 (Homo sapiens [12]) was 6 and the Ke [13] was 11 nM.

With `CC(C)C[C@H](NC(=O)[C@@H]1CCCN1C(=O)[C@H](Cc1ccc(F)cc1)NC(=O)CNC(=O)[C@H](C)NC(=O)[C@@H](N)Cc1ccc(O)cc1)C(=O)N[C@@H](Cc1c[nH]c2ccccc12)C(=O)NCc1cc(C(F)(F)F)cc(C(F)(F)F)c1` the Activity [3] was “inactive”.

In the case of `Cc1cc(O)cc(C)c1C[C@H](N)C(=O)N[C@@H](C)C(=O)NCC(=O)N[C@@H](Cc1ccc(Br)cc1)C(=O)N1CCC[C@H]1C(=O)N[C@@H](CC(C)C)C(=O)N[C@@H](Cc1c[nH]c2ccccc12)C(=O)NCc1cc(C(F)(F)F)cc(C(F)(F)F)c1`, the Activity [10] is reported as “inactive”.

In the case of `CC(C)C[C@H](NC(=O)[C@@H]1CCCN1C(=O)[C@H](Cc1ccccc1)N(C)C(=O)CNC(=O)[C@@H](C)NC(=O)[C@@H](N)Cc1ccc(O)cc1)C(=O)N[C@@H](Cc1c[nH]c2ccccc12)C(=O)NCc1cc(C(F)(F)F)cc(C(F)(F)F)c1`, the IC50 (Mu-type opioid receptor [1]) is reported as 0.0891 µM.

With `Cc1cc(O)cc(C)c1C[C@H](N)C(=O)N[C@@H](C)C(=O)NCC(=O)N(C)[C@@H](Cc1ccccc1)C(=O)N1CCC[C@H]1C(=O)N[C@@H](CC(C)C)C(=O)N[C@@H](Cc1c[nH]c2ccccc12)C(=O)NCc1cc(C(F)(F)F)cc(C(F)(F)F)c1` the Activity [3] was “inactive”.

`Cc1cc(O)cc(C)c1C[C@H](N)C(=O)N[C@H](C)C(=O)NCC(=O)N[C@@H](Cc1ccc(Br)cc1)C(=O)N1CCC[C@H]1C(=O)N[C@@H](CC(C)C)C(=O)N[C@@H](Cc1c[nH]c2ccccc12)C(=O)NCc1cc(C(F)(F)F)cc(C(F)(F)F)c1` gave an IC50 (Mu-type opioid receptor [1]) of 0.011 µM.

For `Cc1cc(O)cc(C)c1C[C@H](N)C(=O)N[C@H](C)C(=O)NCC(=O)N(C)[C@@H](Cc1ccc(F)cc1)C(=O)N1CCC[C@H]1C(=O)N[C@@H](CC(C)C)C(=O)N[C@@H](Cc1c[nH]c2ccccc12)C(=O)NCc1cc(C(F)(F)F)cc(C(F)(F)F)c1`, the IC50 (Mu-type opioid receptor [1]) was 0.00282 µM.

With `Cc1cc(O)cc(C)c1C[C@H](N)C(=O)N[C@@H](C)C(=O)NCC(=O)N(C)[C@@H](Cc1ccc(F)cc1)C(=O)N1CCC[C@H]1C(=O)N[C@@H](CC(C)C)C(=O)N[C@@H](Cc1c[nH]c2ccccc12)C(=O)NCc1cc(C(F)(F)F)cc(C(F)(F)F)c1` the Activity [3] was “inactive”.

In the case of `CC(C)C[C@H](NC(=O)[C@@H]1CCCN1C(=O)[C@H](Cc1ccccc1)N(C)C(=O)CNC(=O)[C@H](C)NC(=O)[C@@H](N)Cc1ccc(O)cc1)C(=O)N[C@@H](Cc1c[nH]c2ccccc12)C(=O)NCc1cc(C(F)(F)F)cc(C(F)(F)F)c1`, the Ratio IC50 [9] is reported as 2 and the Activity [10] is reported as “inactive”.

With `Cc1cc(O)cc(C)c1C[C@H](N)C(=O)N[C@@H](C)C(=O)NCC(=O)N[C@@H](Cc1ccc(Cl)cc1)C(=O)N1CCC[C@H]1C(=O)N[C@@H](CC(C)C)C(=O)N[C@@H](Cc1c[nH]c2ccccc12)C(=O)NCc1cc(C(F)(F)F)cc(C(F)(F)F)c1` the Ratio Ki (Homo sapiens [2]) was 1, the Ratio IC50 [9] was 7 and the Activity [14] was “inactive”.

With `Cc1cc(O)cc(C)c1C[C@H](N)C(=O)N[C@@H](C)C(=O)NCC(=O)N[C@@H](Cc1ccc(I)cc1)C(=O)N1CCC[C@H]1C(=O)N[C@@H](CC(C)C)C(=O)N[C@@H](Cc1c[nH]c2ccccc12)C(=O)NCc1cc(C(F)(F)F)cc(C(F)(F)F)c1` the Activity [14] was “inactive” and the Activity [15] was 41%.

For `Cc1cc(O)cc(C)c1C[C@H](N)C(=O)N[C@H](C)C(=O)NCC(=O)N(C)[C@@H](Cc1ccccc1)C(=O)N1CCC[C@H]1C(=O)N[C@@H](CC(C)C)C(=O)N[C@@H](Cc1c[nH]c2ccccc12)C(=O)NCc1cc(C(F)(F)F)cc(C(F)(F)F)c1`, the IC50 (Mu-type opioid receptor [1]) was 0.00166 µM, the IC50 (Mu-type opioid receptor [7]) was 0.039 µM and the IC50 [8] was 0.03 µM. The remaining at 50 ug/ml [5] was 100% and the Activity (Rattus norvegicus) was “Toxic”.

`Cc1cc(O)cc(C)c1C[C@H](N)C(=O)N[C@H](C)C(=O)NCC(=O)N[C@@H](Cc1ccc(F)cc1)C(=O)N1CCC[C@H]1C(=O)N[C@@H](CC(C)C)C(=O)N[C@@H](Cc1c[nH]c2ccccc12)C(=O)NCc1cc(C(F)(F)F)cc(C(F)(F)F)c1` showed an IC50 (Mu-type opioid receptor [1]) of 0.00191 µM, an IC50 [4] of 0.0661 µM and an IC50 [16] of 0.002 µM. For the same molecule, the IC50 (Mu-type opioid receptor [7]) was 0.059 µM, the IC50 [8] was 0.021 µM and the remaining at 50 ug/ml [5] was 100%. For the same molecule, the half-life at 50 ug/ml [17] was over 12 h.
